{
  "source": "paper PMC11393732",
  "about": "(RSC Medicinal Chemistry, 2024)",
  "key": {"KDM3A": {"molecular_target": "T1, KDM3A (Homo sapiens, UniProt Q9Y4C1)", "T1 sequence (Q9Y4C1 1-1321)": "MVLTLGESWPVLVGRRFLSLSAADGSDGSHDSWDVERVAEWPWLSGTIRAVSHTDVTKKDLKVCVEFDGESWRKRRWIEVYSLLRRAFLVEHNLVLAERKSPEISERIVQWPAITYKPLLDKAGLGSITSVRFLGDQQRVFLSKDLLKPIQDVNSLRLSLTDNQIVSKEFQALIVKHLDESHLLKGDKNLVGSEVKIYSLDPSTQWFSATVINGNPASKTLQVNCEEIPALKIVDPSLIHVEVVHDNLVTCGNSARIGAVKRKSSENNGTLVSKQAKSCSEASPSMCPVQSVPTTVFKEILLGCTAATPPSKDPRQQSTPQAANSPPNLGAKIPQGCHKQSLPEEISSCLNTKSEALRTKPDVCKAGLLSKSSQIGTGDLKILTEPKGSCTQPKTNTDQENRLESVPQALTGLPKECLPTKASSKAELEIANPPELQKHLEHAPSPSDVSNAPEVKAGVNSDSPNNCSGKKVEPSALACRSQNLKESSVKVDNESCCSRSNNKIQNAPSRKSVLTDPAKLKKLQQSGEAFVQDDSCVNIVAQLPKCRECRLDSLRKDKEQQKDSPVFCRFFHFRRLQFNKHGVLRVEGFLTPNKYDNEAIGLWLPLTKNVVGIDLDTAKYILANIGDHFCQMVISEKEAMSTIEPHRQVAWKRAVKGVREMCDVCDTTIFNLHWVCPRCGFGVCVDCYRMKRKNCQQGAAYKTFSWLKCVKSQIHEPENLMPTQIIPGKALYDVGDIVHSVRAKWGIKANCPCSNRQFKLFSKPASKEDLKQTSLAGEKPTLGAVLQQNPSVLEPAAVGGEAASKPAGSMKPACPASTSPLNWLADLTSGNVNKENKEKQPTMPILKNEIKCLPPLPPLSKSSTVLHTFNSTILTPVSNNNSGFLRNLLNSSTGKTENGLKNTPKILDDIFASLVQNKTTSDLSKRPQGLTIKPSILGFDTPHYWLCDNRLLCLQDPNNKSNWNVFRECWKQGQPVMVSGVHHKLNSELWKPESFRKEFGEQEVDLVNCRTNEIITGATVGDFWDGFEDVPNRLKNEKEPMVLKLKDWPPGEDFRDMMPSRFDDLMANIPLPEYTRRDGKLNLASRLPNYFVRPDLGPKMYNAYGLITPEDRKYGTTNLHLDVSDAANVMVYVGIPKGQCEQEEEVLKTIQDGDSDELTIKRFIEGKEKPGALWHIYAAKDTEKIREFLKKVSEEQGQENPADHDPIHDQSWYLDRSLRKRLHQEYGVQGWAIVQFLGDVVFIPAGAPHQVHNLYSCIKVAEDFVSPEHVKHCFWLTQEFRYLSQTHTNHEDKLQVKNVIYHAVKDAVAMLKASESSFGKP", "test": "Western blot KDM3A degradation in SW480 cells", "format": "cell-based", "conditions": "SW480 cells, 16 hours", "outline": "(§1)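 SW480 cells exposed to test compound for 16 h, then total lysates protein-normalised and run on SDS-PAGE. Semi-dry transfer to PVDF, 1 h block in 5% milk. Primary antibody overnight at 4 °C in 1% milk, secondary 1 h at RT, TBST washes, α-tubulin as loading control. Rescue arms co-treated with MLN4924 (1 μM) or pomalidomide (100 μM). Test compound at 0.1 μM for the KDM3A blot and 1 μM for the KDM3B blot.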"}, "KDM3B": {"molecular_target": "KDM3B (Homo sapiens, UniProt Q7LBC6)", "sequence (Q7LBC6 whole entry)": "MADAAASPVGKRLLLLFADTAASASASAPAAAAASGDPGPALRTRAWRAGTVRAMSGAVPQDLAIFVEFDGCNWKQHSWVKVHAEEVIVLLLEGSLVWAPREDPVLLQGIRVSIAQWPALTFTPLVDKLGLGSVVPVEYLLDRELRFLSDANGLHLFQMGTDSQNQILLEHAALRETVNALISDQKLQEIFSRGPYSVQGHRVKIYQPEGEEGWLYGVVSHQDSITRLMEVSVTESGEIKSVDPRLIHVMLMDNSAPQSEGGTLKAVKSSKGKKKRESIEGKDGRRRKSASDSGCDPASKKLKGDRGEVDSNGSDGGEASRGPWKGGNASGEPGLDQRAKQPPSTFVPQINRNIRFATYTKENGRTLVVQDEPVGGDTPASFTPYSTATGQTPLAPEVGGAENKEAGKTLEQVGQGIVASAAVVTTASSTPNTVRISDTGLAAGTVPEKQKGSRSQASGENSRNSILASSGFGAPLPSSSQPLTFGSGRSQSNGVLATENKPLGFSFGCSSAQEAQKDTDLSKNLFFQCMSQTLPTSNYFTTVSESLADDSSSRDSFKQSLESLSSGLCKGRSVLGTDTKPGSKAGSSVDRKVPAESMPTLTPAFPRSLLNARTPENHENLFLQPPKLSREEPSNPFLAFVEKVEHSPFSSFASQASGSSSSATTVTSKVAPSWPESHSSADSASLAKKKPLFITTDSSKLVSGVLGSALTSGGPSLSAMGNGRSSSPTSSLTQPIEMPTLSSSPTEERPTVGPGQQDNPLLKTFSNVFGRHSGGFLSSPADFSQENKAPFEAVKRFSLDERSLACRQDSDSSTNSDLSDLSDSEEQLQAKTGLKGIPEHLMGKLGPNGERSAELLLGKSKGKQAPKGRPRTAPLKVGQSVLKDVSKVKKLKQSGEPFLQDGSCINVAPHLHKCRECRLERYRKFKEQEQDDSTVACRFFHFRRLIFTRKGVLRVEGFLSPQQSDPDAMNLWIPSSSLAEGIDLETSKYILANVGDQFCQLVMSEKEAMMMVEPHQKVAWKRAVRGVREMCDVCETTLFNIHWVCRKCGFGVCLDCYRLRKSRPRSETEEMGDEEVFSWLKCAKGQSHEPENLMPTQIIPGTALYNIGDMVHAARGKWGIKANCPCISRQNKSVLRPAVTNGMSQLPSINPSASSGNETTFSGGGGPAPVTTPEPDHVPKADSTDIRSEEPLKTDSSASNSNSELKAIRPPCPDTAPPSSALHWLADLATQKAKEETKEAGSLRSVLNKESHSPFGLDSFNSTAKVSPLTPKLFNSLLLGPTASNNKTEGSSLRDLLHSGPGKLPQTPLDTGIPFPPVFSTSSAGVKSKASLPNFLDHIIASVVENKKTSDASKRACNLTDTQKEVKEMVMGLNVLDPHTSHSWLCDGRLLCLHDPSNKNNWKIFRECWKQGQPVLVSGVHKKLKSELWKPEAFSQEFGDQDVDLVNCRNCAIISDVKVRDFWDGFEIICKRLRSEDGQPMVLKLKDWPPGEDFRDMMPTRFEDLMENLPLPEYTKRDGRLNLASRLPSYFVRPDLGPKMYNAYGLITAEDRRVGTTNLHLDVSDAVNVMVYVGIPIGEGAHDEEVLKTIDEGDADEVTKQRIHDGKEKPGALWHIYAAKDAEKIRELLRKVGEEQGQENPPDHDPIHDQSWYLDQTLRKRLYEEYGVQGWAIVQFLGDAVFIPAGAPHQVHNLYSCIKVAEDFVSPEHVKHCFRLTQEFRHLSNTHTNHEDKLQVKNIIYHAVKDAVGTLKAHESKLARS", "test": "Western blot KDM3B degradation in SW480 cells", "format": "cell-based", "conditions": "SW480 cells, 16 hours", "outline": "as §1"}, "[1]": {"test": "Hepatic metabolism S9 fraction incubation, human", "conditions": "0.1 μM, plus glutathione, UDPGA, PAPS, 37 °C"}, "[2]": {"test": "Hepatic metabolism S9 fraction incubation, rat", "conditions": "0.1 μM, plus glutathione, UDPGA, PAPS, 37 °C"}, "[3]": {"system": "293T cells expressing a TCF-responsive luciferase reporter (293T-TCF-Luc)", "test": "Wnt luciferase reporter assay", "format": "cell-based", "conditions": "Homo sapiens, HEK-293T, 16 h, read-out: IC50 (293T-TCF-Luc)", "outline": "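293T cells stably transduced with a lentiviral TCF/LEF–luciferase reporter and selected in puromycin ([…], 4 days). Seeded at 100 000 cells/well and dosed with test compound on attachment. Wnt signalling stimulated with 20 mM LiCl 4 h later. Lysates taken at 16 h; Bright-Glo luminescence normalised to total protein.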"}, "ALDH^high-HCP-1 CSCs": {"system": "ALDH^high-HCP-1 CSCs", "test": "Tumor sphere formation assay HCP-1", "format": "cell-based, human", "conditions": "2 weeks", "outline": "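Trypsinised cells passed through a 40 μm strainer and stained with ALDEFLUOR. ALDHHigh cells sorted by FACS, with DEAB-treated cells as gating control. Plated at 1000 cells/well on ultra-low attachment in serum-free MEBM containing 2% B27, 20 ng mL−1 EGF, 10 ng mL−1 FGF, 1 ng mL−1 hydrocortisone, 5 μg mL−1 insulin and 100 μM β-mercaptoethanol. Dosed 1 h after plating; medium renewed at 1 week. Spheres >40 μm counted at 2 weeks for ED50.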"}, "CSC growth": {"system": "CSC growth", "conditions": "most cell-based assays ref 16,17; cited from earlier work"}, "[4]": {"system": "KDM4 family proteins (KDM4A, KDM4B and KDM4C)", "test": "Western blot KDM4 family proteins in SW480 cells", "format": "cell-based, human", "outline": "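Lysates from compound-treated SW480 cells normalised for total protein and resolved by SDS-PAGE. Semi-dry transfer to PVDF, 1 h block in 5% milk. Overnight incubation at 4 °C with anti-KDM4A, -KDM4B or -KDM4C antibody in 1% milk, secondary 1 h at RT, TBST washes, α-tubulin as loading control.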"}, "CRL-1790 cells": {"system": "CRL-1790 cells", "test": "CCK-8 based toxicity assay", "format": "cell-based, human", "outline": "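Non-malignant human colon epithelial CRL-1790 cells grown in EMEM with 10% FBS and 1% pen–strep at 37 °C and 5% CO2. Seeded at 3 × 10^3 cells/well in 96-well plates, then exposed to test compound. Viability read by CCK-8 at 48 h as OD 450 nm. TD50 derived from the dose–response.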"}, "[5]": {"system": "Wnt target genes in SW480 cells", "test": "RT-qPCR of Wnt target gene expression in SW480", "format": "cell-based, human", "outline": "(§2)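 Cells in 6-well plates exposed to test compound for 16 h. Total RNA extracted; 1 μg reverse-transcribed with M-MuLV and random hexamers. SYBR Green qPCR for the named genes, quantified by 2ΔΔct against tubulin. Mean ± SD; unpaired two-tailed Student's t-test.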"}, "[6]": {"system": "Wnt target genes in HCP-1 cells", "test": "RT-qPCR of Wnt target gene expression in HCP-1", "format": "cell-based, human", "outline": "as §2"}, "SW480 cells": {"system": "SW480 cells", "test": "Clonogenic assay SW480", "format": "cell-based, human", "conditions": "SW480, 2 weeks", "outline": "(§3)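 Cells kept in DMEM with 10% FBS and 1% pen–strep, seeded at 500 cells/well and dosed with test compound once attached. Medium refreshed every 3 days for 2 weeks. Colonies stained with 0.5% crystal violet and photographed. ED50 obtained by image analysis.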"}, "HCP-1 cells": {"system": "HCP-1 cells", "test": "Clonogenic assay HCP-1", "format": "cell-based, human", "conditions": "HCP-1, 2 weeks", "outline": "as §3"}},
  "data": [
    {"molecule": "O=C1CCC(N2C(=O)c3cccc(NCCOCCOCCOCCOCCOCCNC(=O)c4ccc(O)c5ncccc45)c3C2=O)C(=O)N1", "note": "(stereo not drawn) [Compound 5, N-(17-((2-(2,6-Dioxopiperidin-3-yl)-1,3-dioxoisoindolin-4-yl)amino)-3,6,9,12,15-pentaoxaheptadecyl)-8-hydroxyquinoline-5-carboxamide]", "values": [
      {"measurement": "KDM3A degradation (western blot)", "setting": "KDM3A", "value": "little effect in degrading KDM3A and KDM3B"},
      {"measurement": "KDM3B degradation (western blot)", "setting": "KDM3B", "value": "little effect in degrading KDM3A and KDM3B"}
    ]},
    {"molecule": "CC(C)NCC(O)COc1cccc2ccccc12", "note": "(stereo not drawn) [Propranolol, reference compound]", "values": [
      {"measurement": "half-life at 0.1 μM", "setting": "[1]; human, s9, t 1/2 Human (liver, S9)", "value": "> 2", "unit": "h"}
    ]},
    {"molecule": "O=C(O)Cc1ccccc1Nc1c(Cl)cccc1Cl", "note": "[Diclofenac, reference compound]", "values": [
      {"measurement": "CLint Rat (liver, S9)", "setting": "[2]", "value": 6.8, "unit": "µL/min/mg"},
      {"measurement": "CLint Human (liver, S9)", "setting": "[1]", "value": 37.5, "unit": "µL/min/mg"}
    ]},
    {"molecule": "O=C(O)c1ccc(O)c2ncccc12", "note": "[IOX1, 8-Hydroxyquinoline-5-carboxylic acid, reference compound]", "values": [
      {"measurement": "IC50", "setting": "[3]", "value": 48.6, "unit": "µM"},
      {"measurement": "KDM3A degradation (western blot)", "setting": "KDM3A", "value": "did not induce KDM3A and KDM3B degradation"},
      {"measurement": "KDM3B degradation (western blot)", "setting": "KDM3B", "value": "did not induce KDM3A and KDM3B degradation"},
      {"measurement": "ED50 HCP-1 (tumor sphere formation)", "setting": "ALDH^high-HCP-1 CSCs", "value": 10.1, "unit": "µM"},
      {"measurement": "effective concentrations for suppressing CSC growth", "setting": "CSC growth", "value": "20 to 50", "unit": "µM"}
    ]},
    {"molecule": "O=C1CCC(N2C(=O)c3cccc(NCCOCCOCCOCCOCCOCCOCCNC(=O)c4ccc(O)c5ncccc45)c3C2=O)C(=O)N1", "note": "(stereo not drawn) [Compound 6, N-(20-((2-(2,6-Dioxopiperidin-3-yl)-1,3-dioxoisoindolin-4-yl)amino)-3,6,9,12,15,18-hexaoxaicosyl)-8-hydroxyquinoline-5-carboxamide]", "values": [
      {"measurement": "KDM3A degradation (western blot)", "setting": "KDM3A", "value": "limited ability to degrade KDM3A and KDM3B"},
      {"measurement": "KDM3B degradation (western blot)", "setting": "KDM3B", "value": "limited ability to degrade KDM3A and KDM3B"},
      {"measurement": "effect on KDM4 family proteins", "setting": "[4]", "value": "not dramatically affected"},
      {"measurement": "cell growth of CRL-1790", "setting": "CRL-1790 cells; 60 μM, two-day treatment", "value": "not dramatically affected"},
      {"measurement": "TD50 CRL-1790", "setting": "CRL-1790 cells; CCK8 assay, 48 h post drug treatment", "value": 400.3, "unit": "µM"},
      {"measurement": "suppression of Wnt target gene expression (AXIN2, DKK1, CCND1)", "setting": "[5]; SW480, 50 μM, 16-hour treatment, in most cases", "value": "≥ 50", "unit": "%"},
      {"measurement": "expression of colorectal CSC signature genes (ASCL2, RNF43, ZNRF3, LGR5)", "setting": "[5]; SW480, 16 hours", "value": "strongly inhibited"},
      {"measurement": "suppression of Wnt target gene expression (AXIN2, DKK1, CCND1)", "setting": "[6]; HCP-1, 50 μM, 16-hour treatment, in most cases", "value": "≥ 50", "unit": "%"},
      {"measurement": "expression of colorectal CSC signature genes (ASCL2, RNF43, ZNRF3, LGR5)", "setting": "[6]; HCP-1, 16 hours", "value": "strongly inhibited"},
      {"measurement": "colony formation", "setting": "SW480 cells", "value": "potently inhibited the colony formation"},
      {"measurement": "colony formation", "setting": "HCP-1 cells", "value": "potently inhibited the colony formation"},
      {"measurement": "ED50 HCP-1 (tumor sphere formation)", "setting": "ALDH^high-HCP-1 CSCs", "value": 0.51, "unit": "µM"}
    ]},
    {"molecule": "O=C1CCC(N2C(=O)c3cccc(NCCOCCOCCOCCNC(=O)c4ccc(O)c5ncccc45)c3C2=O)C(=O)N1", "note": "(stereo not drawn) [Compound 3, N-(2-(2-(2-(2-((2-(2,6-Dioxopiperidin-3-yl)-1,3-dioxoisoindolin-4-yl)amino)ethoxy)ethoxy)ethoxy)ethyl)-8-hydroxyquinoline-5-carboxamide]", "values": [
      {"measurement": "KDM3A degradation (western blot)", "setting": "KDM3A", "value": "little effect in degrading KDM3A and KDM3B"},
      {"measurement": "KDM3B degradation (western blot)", "setting": "KDM3B", "value": "little effect in degrading KDM3A and KDM3B"}
    ]}
  ]
}
